# Screening data from PubChem.
# Apaf-1 inh – blocks human Apaf-1 apoptosome activity; reconstituted apoptosome caspase-3 activity, DEVD-Rh110 fluorescence; inhibition, % at 20 µM; 0.71% of 330,000 active; active = inhibition of at least 40% at 20 µM;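 note: plate controls were DMSO wells for no effect and DEVD-CHO caspase inhibitor wells for full effect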
#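 Material: biochemical Apaf-1 apoptosome reconstitution. Medium: Hepes buffer, pH 7.5. Also added: cytochrome c activation, bis-DEVD rhodamine 110 substrate. Timing: 30 min compound preincubation, 50 min activation, room temperature. Measured by: rhodamine 110 fluorescence at Ex 480/Em 540 nm.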
# SENP6 inh – inhibitors of human SENP6 protease; Q9GZR1; Recombinant SENP6 catalytic domain, aminoluciferin luminescence; inhibition, % at 10 µM; 1.8% of 330,000 active; AID 2599;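 active = inhibition above about 50% at the single tested dose, limit read from the data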;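 note: plate controls were DMSO wells with enzyme for no effect and DMSO wells lacking enzyme for full effect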
# SENP8 block-1 – inhibitors of human SENP8 protease; Q96LD8; recombinant SENP8, Nedd8 substrate fluorescence; inhibition, % at 20 µM; 0.64% of 360,000 active; AID 602440; in the data active = inhibition mostly above about 40%, no sharp cut-off; inactive = mostly below about 27%
# Target sequence (Q96LD8 whole entry, looked up): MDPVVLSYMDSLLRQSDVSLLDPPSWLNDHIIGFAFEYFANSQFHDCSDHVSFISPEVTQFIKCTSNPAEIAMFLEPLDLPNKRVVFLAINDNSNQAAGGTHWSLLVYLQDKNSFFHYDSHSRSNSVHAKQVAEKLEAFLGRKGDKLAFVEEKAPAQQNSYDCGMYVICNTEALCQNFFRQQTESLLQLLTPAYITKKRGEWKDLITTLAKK
# UBC13 polyUb – inhibitors of human UBC13 polyubiquitin chain formation; P61088; TR-FRET; inhibition, % at 20 µM; 0.47% of 330,000 active; in the data active = inhibition above about 45%, passing the limit was not always enough
# SENP7 block – inhibitors of human SENP7 protease; Q9BQF6; recombinant SENP7, Z-RLRGG-aminoluciferin luminescence, 40 min; inhibition, % at 5 µM; 1.5% of 330,000 active; AID 434973;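 active = inhibition above about 50% at the single test dose, limit read from the data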;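 note: plate controls were DMSO with enzyme for no effect and no enzyme buffer wells for full effect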
# SENP8 block-2 – SENP8 protease inhibition | Q96LD8 | purified SENP8, Z-RLRGG-aminoluciferin cleavage, luminescence | inhibition, % at 10 µM | 1.2% of 330,000 active; in the data active = inhibition above about 50%
# SENP8 conf – confirmation of human SENP8 protease inhibitors. shares compounds with SENP7 block. Recombinant SENP8, Z-RLRGG-aminoluciferin luminescence, 60 min. inhibition, % at 12.5 µM. 40% of 6,200 active. AID 488912;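 active = mean inhibition across replicates above about 50%, limit read from the data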
# SENP6 conf – human SENP6 inhibition, confirmed; shares compounds with SENP7 block; recombinant SENP6, Z-RLRGG-aminoluciferin luminescence; inhibition, % at 12.5 µM; 58% of 6,200 active; AID 488915
# SENP7 confirm – confirmation of human SENP7 protease inhibitors | shares compounds with SENP7 block | recombinant SENP7, Z-RLRGG-aminoluciferin luminescence, 40 min | 69% of 6,200 active | AID 488917 | inhibition, % at 12.5 µM
# Casp3 SENP sel – inhibits human caspase-3 in SENP selectivity test; 60% of 6,200 active; purified caspase-3, Z-DEVD-aminoluciferin luminescence, 60 min; inhibition, % at 12.5 µM; shares compounds with SENP7 block;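 active = mean inhibition above about 50%, limit read from the data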;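 note: plate controls were enzyme with DMSO for no effect and wells without caspase-3 for full effect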
# Target sequence (P42574 28-227 limits assumed): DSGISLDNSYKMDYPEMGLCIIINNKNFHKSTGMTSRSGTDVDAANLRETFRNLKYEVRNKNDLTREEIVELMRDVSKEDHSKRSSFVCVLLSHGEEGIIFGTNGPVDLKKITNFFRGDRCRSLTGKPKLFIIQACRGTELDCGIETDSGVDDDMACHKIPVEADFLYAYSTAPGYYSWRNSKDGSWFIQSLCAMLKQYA
# SENP luc ctr – luminescence interference (SENP counter-screen). 39% of 6,200 active. Pre-incubated SENP8/Z-RLRGG-aminoluciferin, luciferase luminescence interference. AID 488919. shares compounds with SENP7 block. inhibition, % at 12.5 µM;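 active = mean inhibition above about 50% when retested at one dose, limit read from the data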;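 note: plate controls were DMSO wells with completed reaction for no effect and substrate without enzyme for full effect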
# * = called active by the depositor; i = inactive; ? = inconclusive; . = no result shown. Sampled rows, rich in hits. Any-hit rate of the full collection: about 3%.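 Rule for the calls, unless noted: active = mean inhibition above about 50% in the one-dose retest (limit read from the data); inactive = the rest.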
SMILES,Apaf-1 inh,SENP6 inh,SENP8 block-1,UBC13 polyUb,SENP7 block,SENP8 block-2,SENP8 conf,SENP6 conf,SENP7 confirm,Casp3 SENP sel,SENP luc ctr
COc1ccc(-c2csc(-c3ccccc3)n2)c(OC)c1,2.9,93.0*,-79.0,4.3,89.1*,84.1*,82.3*,91.3*,96.0*,73.9*,26.5
O=C(Nc1cccc([N+](=O)[O-])c1)c1cc2ccccc2cc1O,4.0,87.3*,39.7,-15.9,70.3*,80.1*,14.3,37.4,43.7,79.1*,4.3
C=C1CC[C@@]23CC[C@]4(C)[C@@](OC2=O)([C@@H]3C1)[C@H]1O[C@H]1C1[C@@]2(C)CC[C@H](O)C(C)(C)C2CC[C@]14C (some centres undefined),2.4,0.8,7.8,-3.8,-10.0,-12.6,.,.,.,.,.
CCc1cc2cc(C(=O)Nc3ccccc3F)sc2s1,-1.4,50.0*,8.4,-8.6,92.1*,33.6,16.2,58.1*,97.8*,80.3*,5.4
Nc1cc(-c2ccc(Cl)cc2)nn1-c1ccccc1,4.7,33.8,-2.2,4.8,62.9*,48.0,36.0,38.4,80.0*,53.3*,71.1*
COc1ccccc1NC(=O)COC(=O)CCc1ccc(S(=O)(=O)N2CCOCC2)cc1,2.6,2.0,-5.2,14.8,1.4,2.6,.,.,.,.,.
O=C(Nc1nc2ccccc2s1)c1cnccn1,-14.5,96.6*,10.0,-6.5,8.2,93.0*,6.4,56.4*,75.7*,79.1*,39.6
Cc1ccc(C(=O)Nc2ncc3c(Cl)cccc3n2)cc1,8.4,87.5*,4.2,-2.2,90.7*,81.1*,82.9*,92.6*,98.7*,93.2*,52.2*
COc1ccc(/C=C2/SC(=O)NC2=O)cc1,-11.4,85.7*,6.5,-4.1,62.0*,71.4*,80.8*,76.0*,89.2*,74.4*,84.1*
CC1CCCCN1C(=O)c1cc(S(=O)(=O)N2CCCCC2)c[nH]1 (centres undefined),2.4,-9.3,19.2,?,8.1,-2.9,.,.,.,.,.
CCO[C@H]1c2c(ccc3ccc(=O)oc23)OC(C)(C)[C@@H]1O,-2.7,-11.6,-495.7,-7.6,-5.7,-7.4,.,.,.,.,.
O=C(c1sccc1-c1ccccc1)N1CCN(S(=O)(=O)c2ccccc2F)CC1,14.7,1.5,12.1,2.6,-1.1,1.5,.,.,.,.,.
Cc1nn(C(C)C(=O)Nc2ccc(Cl)cn2)c(C)c1[N+](=O)[O-] (centres undefined),-21.9,-31.3,4.7,2.8,79.7*,-4.5,-4.7,1.6,-2.2,-1.7,-0.9
CCOC(=O)C1=CCN(S(=O)(=O)c2ccccc2C)C1c1cccc(F)c1 (centres undefined),.,.,4.8,.,.,.,.,.,.,.,.
COc1ccc(C)cc1NC(=O)c1c([N+](=O)[O-])cnn1C,-5.7,-22.1,13.3,3.9,2.0,0.3,.,.,.,.,.
Cc1c(C(=O)O)[nH]c2c1C(=O)CC(c1ccc(Cl)cc1)C2 (centres undefined),-19.7,-6.7,8.0,1.1,90.4*,4.7,6.9,5.1,-1.5,-2.1,-5.0
CCc1ccc(N2C(=O)Cc3c2nc(N)c(C#N)c3N)cc1,-4.3,-1.8,-77.8,-5.5,-4.0,0.6,.,.,.,.,.
Cc1ccc(NC(=O)CS(=O)CC(=O)Nc2ccccc2-c2ccc(C)o2)cc1 (centres undefined),11.0,-22.2,-2.2,-20.5,-9.3,-5.8,.,.,.,.,.
C/C(=N/NC(=O)c1cc2ccccc2cc1O)C1C(=O)c2ccccc2C1=O,12.7,94.4*,26.7,-16.4,63.1*,95.9*,94.7*,98.9*,97.2*,80.9*,46.5
Cc1cc2nc(-c3cccnc3SCC(=O)NC(C)C)[nH]c2cc1C,-2.1,90.3*,-371.0,7.0,87.4*,81.8*,86.2*,85.2*,98.1*,88.2*,8.6
COc1cc(C2Nc3cccc4cccc(c34)N2)ccc1OC(C)=O,19.6,11.2,10.6,-48.9,-2.9,6.8,.,.,.,.,.
CCOC(=O)c1sc(N/N=C/c2ccccc2)nc1C,13.4,16.8,-412.7,14.8,-2.5,-15.6,.,.,.,.,.
